The values that follow come from ChEMBL document CHEMBL3627702, “Navigating CYP1A Induction and Arylhydrocarbon Receptor Agonism in Drug Discovery. A Case History with S1P1 Agonists” (J Med Chem, 2015).

Series [1] is described as follows: Oral bioavailability in CD rat at 3 mg/kg. The format is ADME, organism-based. The conditions noted are these: in vivo. The procedure, abridged: (§1)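 Male CD rats cannulated in the femoral and jugular veins, n = 3, crossover design. Day 1: 1 h iv infusion at 1 mg/kg (0.2 mg/mL in ≤5% DMSO/≥95% 10% Kleptose in saline, 5 mL/kg/h). Day 2: oral gavage at 3 mg/kg (0.6 mg/mL in 1% methylcellulose, 5 mL/kg). Blood assayed by LC–MS/MS after acetonitrile precipitation.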

Series [2] can be described thus: Half life in CD rat at 1 mg/kg, iv. To be noted: in vivo. The class given is ADME, organism-based. The procedure, abridged: (§2)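 Male CD rats carried femoral vein (dosing) and jugular vein (sampling) cannulae and recovered at least 2 days. They received a 1 h iv infusion at 5 mL kg−1 h−1, target 1 mg/kg, at 0.2 mg/mL in DMSO/10% Kleptose in saline (≤5%:≥95%). pH was adjusted to 8.0 if needed and the solution filtered. Definitive studies used n = 3 in crossover; others used single animals.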

A short description of series [3]: Volume of distribution at steady state in CD rat at 1 mg/kg, iv. The format is ADME, organism-based. The conditions noted are these: in vivo, read-out: Vdss. An outline of the steps:
as §1

Series [4] is described as follows: Blood clearance in CD rat at 1 mg/kg, iv. The format is ADME, organism-based. An outline of the steps:
as §2

Series [5] is described as follows: Lipophilicity, log D of the compound at pH 7.4. The class given is physicochemical. The conditions noted are these: buffer.
Series [6] is described as follows: Dissociation constant, pKa of the compound. The class given is physicochemical.
The test system of series [7] is CYP1A1. Nature of the series: Induction of CYP1A1 mRNA expression in Sprague-Dawley rat hepatic microsomes at 24 mg/kg, po QD for 4 days relative to control. To be noted: read-out: FC. The format is ADME, organism-based, Liver. An outline of the steps:
(§3)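 Male CD rats (226–325 g, n = 3) were dosed by oral gavage once daily for 4 days as a 1% w/v aqueous methylcellulose suspension (3–6 mg/mL, 5 mL/kg). At the end of the study, a left lateral liver lobe section was placed in RNALater and homogenised in TRIzol. RNA was purified, DNase-treated and converted to cDNA, and Cyp1a1 was read on low-density TaqMan arrays.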

Series [8] has as its system CYP1A2. As to the kind of experiment: Induction of CYP1A2 mRNA expression in Sprague-Dawley rat hepatic microsomes at 24 mg/kg, po QD for 4 days relative to control. The class given is ADME, organism-based, Liver. To be noted: read-out: FC.
Series [9] is described as follows: Cmax in Sprague-Dawley rat at 24 mg/kg, po QD measured on day 1. More on the design: dose 24 mg/kg, route oral. The format is ADME, organism-based. To be noted: in vivo. The procedure, abridged:
(§4)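 Male CD rats (226−325 g), n = 3, given the compound once daily by oral gavage for 4 days. Vehicle was 1% (w/v) methylcellulose aq suspension at 3−6 mg/mL, dosed at 5 mL/kg (target 15−30 mg/kg). Tail vein blood was taken on days 1 and 4 up to 24 h postdose. Blood was diluted 1:1 with water, extracted by acetonitrile protein precipitation and analysed by LC−MS/MS against calibration standards in diluted blood.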

The nature of series [10]: Cmax in Sprague-Dawley rat at 24 mg/kg, po QD measured on day 4. The format is ADME, organism-based. More on the design: dose 24 mg/kg, route oral. The conditions noted are these: in vivo. The procedure, abridged:
as §4

A short description of series [11]: AUC in Sprague-Dawley rat at 24 mg/kg, po QD measured on day 1. The format is ADME, organism-based. To be noted: in vivo. The procedure, abridged: as §4
Series [12] in a line: AUC in Sprague-Dawley rat at 24 mg/kg, po QD measured on day 4. The class given is ADME, organism-based. The conditions noted are these: in vivo. The procedure, abridged:
as §4

Series [13] relates to Rattus norvegicus. As to the kind of experiment: Dose normalized AUC in Sprague-Dawley rat at 24 mg/kg, po QD measured on day 1. The format is ADME, organism-based. The conditions noted are these: in vivo. An outline of the steps: as §4
In series [14] the test system is Rattus norvegicus. Nature of the series: Dose normalized AUC in Sprague-Dawley rat at 24 mg/kg, po QD measured on day 4. The format is ADME, organism-based. To be noted: in vivo. The procedure, abridged: as §4
Series [15] has as its system CYP1A1. As to the kind of experiment: Induction of CYP1A1 mRNA expression in Sprague-Dawley rat hepatic microsomes at 15 mg/kg, po QD for 4 days relative to control. The class given is ADME, organism-based, Liver. The conditions noted are these: read-out: FC. The procedure, abridged: as §3
In series [16] the test system is CYP1A2. Nature of the series: Induction of CYP1A2 mRNA expression in Sprague-Dawley rat hepatic microsomes at 15 mg/kg, po QD for 4 days relative to control. The format is ADME, organism-based, Liver. The conditions noted are these: read-out: FC.
A short description of series [17]: Cmax in Sprague-Dawley rat at 15 mg/kg, po QD measured on day 1. The class given is ADME, organism-based. Also on record: dose 15 mg/kg, route oral. The conditions noted are these: in vivo. An outline of the steps:
as §4

The nature of series [18]: Cmax in Sprague-Dawley rat at 15 mg/kg, po QD measured on day 4. The format is ADME, organism-based. Also on record: dose 15 mg/kg, route oral. To be noted: in vivo. An outline of the steps:
as §4

The nature of series [19]: AUC in Sprague-Dawley rat at 15 mg/kg, po QD measured on day 1. The class given is ADME, organism-based. To be noted: in vivo. An outline of the steps:
as §4

The nature of series [20]: AUC in Sprague-Dawley rat at 15 mg/kg, po QD measured on day 4. The class given is ADME, organism-based. To be noted: in vivo. An outline of the steps: as §4
Series [21] deals with Rattus norvegicus. Nature of the series: Dose normalized AUC in Sprague-Dawley rat at 15 mg/kg, po QD measured on day 1. The class given is ADME, organism-based. To be noted: in vivo. An outline of the steps: as §4
The test system of series [22] is Rattus norvegicus. As to the kind of experiment: Dose normalized AUC in Sprague-Dawley rat at 15 mg/kg, po QD measured on day 4. The format is ADME, organism-based. The conditions noted are these: in vivo. An outline of the steps:
as §4

Series [23] has as its system CYP1A1. Nature of the series: Induction of CYP1A1 mRNA expression in Sprague-Dawley rat hepatic microsomes at 19 mg/kg, po QD for 4 days relative to control. The conditions noted are these: read-out: FC. The class given is ADME, organism-based, Liver. The procedure, abridged:
as §3

The subject of series [24] is CYP1A2. Nature of the series: Induction of CYP1A2 mRNA expression in Sprague-Dawley rat hepatic microsomes at 19 mg/kg, po QD for 4 days relative to control. The format is ADME, organism-based, Liver. To be noted: read-out: FC.
Series [25] is described as follows: Cmax in Sprague-Dawley rat at 19 mg/kg, po QD measured on day 1. The format is ADME, organism-based. More on the design: dose 19 mg/kg, route oral. The conditions noted are these: in vivo. An outline of the steps: as §4
The nature of series [26]: Cmax in Sprague-Dawley rat at 19 mg/kg, po QD measured on day 4. The class given is ADME, organism-based. More on the design: dose 19 mg/kg, route oral. To be noted: in vivo. The procedure, abridged: as §4
Series [27] can be described thus: AUC in Sprague-Dawley rat at 19 mg/kg, po QD measured on day 1. The class given is ADME, organism-based. To be noted: in vivo. The procedure, abridged: as §4
Series [28] can be described thus: AUC in Sprague-Dawley rat at 19 mg/kg, po QD measured on day 4. The format is ADME, organism-based. The conditions noted are these: in vivo. An outline of the steps:
as §4

Series [29] relates to Rattus norvegicus. As to the kind of experiment: Dose normalized AUC in Sprague-Dawley rat at 19 mg/kg, po QD measured on day 1. To be noted: in vivo. The format is ADME, organism-based. An outline of the steps:
as §4

Series [30] has as its system Rattus norvegicus. Nature of the series: Dose normalized AUC in Sprague-Dawley rat at 19 mg/kg, po QD measured on day 4. The class given is ADME, organism-based. The conditions noted are these: in vivo. An outline of the steps: as §4

Consider `CC(C)Nc1ncc(-c2nc(-c3ccc4c(c3)CCN(C(CO)CO)CC4)no2)cc1C#N`, for which the bioavailability in series [1] is 67%. For the same compound, the half-life in series [2] was 8.1 h. Further, the Vd in series [3] was found to be 10.9 L/kg. Further, the clearance in series [4] was 22 mL/min/kg. The same compound returned a logD in series [5] of 2.63. In series [6], the pKa came out at 8.1. The fold induction at 96 h in series [7] stood at 100; in series [8], 2. Further, the Cmax in series [9] is 1010 ng/mL; in series [10] it was 1220 ng/mL. For the same compound, the exposure (AUC) in series [11] stood at 15300 ng·h/mL; in series [12] it was 21300 ng·h/mL. In addition, the values for the AUC/dose in [13] and in series [14] were 38 kg·min/L and 55 kg·min/L, respectively.
In turn, `Cc1c(-c2noc(-c3cnc(NC(C)C)c(C#N)c3)n2)ccc2c1CCN(C(CO)CO)CC2` showed a log distribution coefficient (logD) in [5] of 2.44. Moreover, the pKa in series [6] worked out at 8.3. For the same compound, the fold induction at 96 h stood at 81 in series [7] and 2 in series [8]. For the same compound, the highest concentration (Cmax) in series [9] is 1140 ng/mL; in [10], 1350 ng/mL. Besides, the results for the AUC in series [11] and in series [12] were 17000 ng·h/mL and 24900 ng·h/mL, respectively. The results for the AUC/dose in series [13] and in series [14] were 43 kg·min/L and 63 kg·min/L, respectively.
For the compound `Cc1c(-c2noc(-c3ccc(OC(C)C)c(C#N)c3)n2)ccc2c1CCN(C(CO)CO)CC2`, in series [5], the pH-dependent lipophilicity (logD) worked out at 2.64. This compound also yielded a pKa in [6] of 8.2. The fold induction at 96 h in series [15] is 275; in series [16] it was 1.9. The results for the highest concentration (Cmax) in series [17] and in series [18] were 550 ng/mL and 670 ng/mL, respectively. Moreover, the AUC in series [19] stood at 9100 ng·h/mL; in series [20], 11500 ng·h/mL. For the same compound, the AUC/dose in series [21] was 36 kg·min/L; in series [22] it was 46 kg·min/L.
In series [5], `Cc1c(-c2noc(-c3ccc(OC(C)C)c(C#N)c3)n2)ccc2c1CCN(C[C@@H](O)CO)CC2` showed a log distribution coefficient (logD) of 2.36. The pKa in series [6] was 8.4. Also, the fold induction at 96 h in series [23] was determined as 126; in series [24], 1.7. Also, the Cmax in series [25] stood at 1290 ng/mL; in series [26] it was 1530 ng/mL. Moreover, the AUC is 20800 ng·h/mL in series [27] and 26000 ng·h/mL in series [28]. Besides, the values for the AUC/dose in series [29] and in [30] were 65 kg·min/L and 83 kg·min/L, respectively.
For `CC(C)Oc1ccc(-c2nc(-c3cccc4c3CCN(C(CO)CO)C4)no2)cc1C#N`, in [5], the logD turned out to be 2.58. Besides, in series [6], the pKa was found to be 7.3. For the same compound, the fold induction at 96 h came out at 1.6 in series [15] and 2 in [16]. Also, the values for the Cmax in series [17] and in [18] were 900 ng/mL and 940 ng/mL, respectively. The area under the curve (AUC) in series [19] amounted to 12100 ng·h/mL; in [20], 13900 ng·h/mL. Besides, the AUC/dose in series [21] amounted to 48 kg·min/L; in [22] it was 56 kg·min/L.

One may read the bioavailability as dose-corrected exposure relative to a reference, in per cent. Low readings indicate little systemic uptake, high ones much systemic uptake. The term half-life denotes how long it takes for the measured level to halve. For orientation: clearance means the rate of elimination divided by the concentration. Low readings indicate inefficient removal, high ones efficient removal. As a reminder, the logD is the decadic logarithm of the distribution of all forms, ionised or not, between an organic phase and buffer at a given pH. A lower logD goes with lower lipophilicity. Usually pKa stands for the negative logarithm of the acid dissociation constant. A higher pKa goes with a group that holds its proton tightly. What is called Cmax is the highest concentration seen after dosing. Usually AUC stands for the area under the concentration-time curve, a measure of exposure. The low end stands for less exposure, the high end for more exposure.
